Reference: ChEMBL document CHEMBL1137816, “New polyhydroxylated pyrrolidine, piperidine, and pyrrolizidine alkaloids from Scilla sibirica” (J Nat Prod, 2002)
Activity calls are given as the source filed them. The calls are words filed in the database; no cut-off is given here.

How the values were obtained:
[1] = Inhibition of Penicillium decumbens alpha-L-rhamnosidase assessed as p-nitrophenol release after 30 mins by spectrophotometry
Method in brief: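 Penicillium decumbens enzyme assayed at pH 4.5 with the appropriate p-nitrophenyl glycoside. Substrate, diluted enzyme and inhibitor were incubated 30 min at 37 °C, then stopped with 400 mM Na2CO3. Released p-nitrophenol was read at 400 nm.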

[2] = molecular target: T1, Beta-mannosidase (Rattus norvegicus) (UniProt Q4FZV0); assay: Inhibition of rat epididymis beta-mannosidase assessed as p-nitrophenol release at 1000 uM after 30 mins by spectrophotometry
T1 sequence (whole entry): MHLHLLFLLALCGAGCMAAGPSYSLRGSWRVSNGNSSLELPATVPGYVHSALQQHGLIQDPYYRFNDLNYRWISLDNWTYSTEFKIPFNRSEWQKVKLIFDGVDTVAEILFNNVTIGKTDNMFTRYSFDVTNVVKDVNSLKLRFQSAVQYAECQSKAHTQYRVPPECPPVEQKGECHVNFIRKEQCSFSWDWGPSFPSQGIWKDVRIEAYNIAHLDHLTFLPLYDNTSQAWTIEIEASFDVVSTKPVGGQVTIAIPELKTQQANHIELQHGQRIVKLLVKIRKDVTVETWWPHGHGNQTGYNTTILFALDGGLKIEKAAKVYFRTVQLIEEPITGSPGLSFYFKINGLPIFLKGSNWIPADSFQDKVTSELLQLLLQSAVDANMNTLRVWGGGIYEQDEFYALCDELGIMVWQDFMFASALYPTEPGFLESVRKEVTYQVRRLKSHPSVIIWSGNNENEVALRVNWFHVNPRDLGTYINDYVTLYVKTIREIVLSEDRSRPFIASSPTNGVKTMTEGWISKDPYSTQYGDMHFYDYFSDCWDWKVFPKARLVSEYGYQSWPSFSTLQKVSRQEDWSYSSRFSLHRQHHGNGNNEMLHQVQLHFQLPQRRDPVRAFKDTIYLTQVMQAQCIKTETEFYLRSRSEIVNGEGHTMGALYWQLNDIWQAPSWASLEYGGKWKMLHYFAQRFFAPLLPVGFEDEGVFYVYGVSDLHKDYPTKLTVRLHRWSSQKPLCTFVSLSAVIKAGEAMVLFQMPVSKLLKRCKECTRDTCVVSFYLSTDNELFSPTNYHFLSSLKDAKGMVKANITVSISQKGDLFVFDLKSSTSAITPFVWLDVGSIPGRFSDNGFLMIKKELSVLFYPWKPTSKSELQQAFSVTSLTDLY
Method in brief: (§1)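 p-Nitrophenyl glycoside substrates: Penicillium decumbens α-L-rhamnosidase at pH 4.5, bovine epididymis α-L-fucosidase at pH 5.5, bovine liver β-galactosidase at pH 6.8. β-Mannosidase came from rat epididymal fluid purified from epididymis, with p-nitrophenyl-β-D-mannoside at pH 5.2. Enzyme, substrate and inhibitor were incubated 30 min at 37 °C. The reaction was stopped with 400 mM Na2CO3, and p-nitrophenol was read at 400 nm.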

[3] = molecular target: T2, Tissue alpha-L-fucosidase (Bos taurus) (UniProt Q2KIM0); assay: Inhibition of bovine epididymis alpha-L-fucosidase assessed as p-nitrophenol release at 1000 uM after 30 mins by spectrophotometry; method in brief: as §1
T2 sequence (whole entry): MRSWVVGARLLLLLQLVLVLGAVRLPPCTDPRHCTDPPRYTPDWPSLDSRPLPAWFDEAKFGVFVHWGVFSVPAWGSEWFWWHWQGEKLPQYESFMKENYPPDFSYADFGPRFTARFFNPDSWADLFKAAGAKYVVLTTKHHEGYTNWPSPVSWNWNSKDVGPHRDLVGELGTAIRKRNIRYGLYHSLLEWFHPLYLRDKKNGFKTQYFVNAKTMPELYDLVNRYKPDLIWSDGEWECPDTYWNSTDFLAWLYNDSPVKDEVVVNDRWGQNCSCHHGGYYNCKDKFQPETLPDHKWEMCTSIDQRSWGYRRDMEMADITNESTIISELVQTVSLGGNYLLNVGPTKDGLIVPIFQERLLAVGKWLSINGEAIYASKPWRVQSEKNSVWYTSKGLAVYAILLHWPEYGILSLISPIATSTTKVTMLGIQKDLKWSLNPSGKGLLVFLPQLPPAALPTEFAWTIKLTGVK

[4] = system: Oryza sativa; assay: Inhibition of rice alpha-glucosidase assessed as D-glucose release at 1000 uM after 10 mins by Glucose B-test
Method in brief: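 Rice α-glucosidase was assayed with maltose as substrate at the enzyme's optimum pH. Incubation with inhibitor was 10 min at 37 °C. Released D-glucose was determined colorimetrically by Glucose B-test.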

[5] = molecular target: Lysosomal alpha-glucosidase (Rattus norvegicus) (UniProt Q6P7A9); assay: Inhibition of rat intestinal maltase assessed as D-glucose release at 1000 uM after 30 mins by Glucose B-test
Method in brief: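 Brush border membranes from rat small intestine served as the enzyme source, with maltose substrate at pH 5.8. Incubation with inhibitor was 30 min at 37 °C. Released D-glucose was measured colorimetrically by Glucose B-test.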

[6] = molecular target: Oligo-1,6-glucosidase IMA1 (Saccharomyces cerevisiae S288c) (UniProt P53051); assay: Inhibition of yeast alpha-glucosidase assessed as p-nitrophenol release at 1000 uM after 30 mins measured spectrometrically at 400 nm
[7] = molecular target: Lysosomal alpha-glucosidase (Rattus norvegicus) (UniProt Q6P7A9); assay: Inhibition of rat liver lysosome alpha-glucosidase assessed as p-nitrophenol release at 1000 uM after 30 mins measured spectrometrically at 400 nm
[8] = molecular target: T3, Beta-mannosidase (Rattus norvegicus, UniProt Q4FZV0); assay: Inhibition of rat epididymis beta-mannosidase assessed as p-nitrophenol release after 30 mins by spectrophotometry
T3 sequence (Q4FZV0 whole entry): T1 sequence (whole entry)
Method in brief: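 Source was rat epididymal fluid purified from epididymis. Assayed at pH 5.2 with p-nitrophenyl-β-D-mannoside, incubated with inhibitor 30 min at 37 °C. Stopped with 400 mM Na2CO3; p-nitrophenol read at 400 nm.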

[9] = molecular target: T4, Beta-galactosidase (Bos taurus, UniProt Q58D55); assay: Inhibition of bovine liver beta-galactosidase assessed as p-nitrophenol release after 30 mins by spectrophotometry
T4 sequence (Q58D55 whole entry): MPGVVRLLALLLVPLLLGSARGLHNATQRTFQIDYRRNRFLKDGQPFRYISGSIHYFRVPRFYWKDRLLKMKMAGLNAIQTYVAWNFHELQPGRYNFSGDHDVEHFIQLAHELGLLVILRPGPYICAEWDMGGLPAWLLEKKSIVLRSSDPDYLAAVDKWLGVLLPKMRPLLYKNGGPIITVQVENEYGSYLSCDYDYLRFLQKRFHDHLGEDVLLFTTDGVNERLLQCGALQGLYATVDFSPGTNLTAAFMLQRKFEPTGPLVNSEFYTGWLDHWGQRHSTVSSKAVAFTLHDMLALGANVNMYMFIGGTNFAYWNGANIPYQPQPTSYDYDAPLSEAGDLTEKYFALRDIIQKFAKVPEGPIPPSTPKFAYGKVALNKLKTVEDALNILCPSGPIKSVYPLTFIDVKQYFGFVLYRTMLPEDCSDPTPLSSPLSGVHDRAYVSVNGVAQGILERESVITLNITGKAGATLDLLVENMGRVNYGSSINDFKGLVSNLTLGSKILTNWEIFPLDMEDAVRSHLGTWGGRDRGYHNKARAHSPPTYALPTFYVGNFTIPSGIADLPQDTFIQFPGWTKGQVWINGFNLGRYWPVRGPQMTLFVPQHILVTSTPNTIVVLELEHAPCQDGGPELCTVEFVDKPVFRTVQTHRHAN
Method in brief: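 Bovine liver enzyme at pH 6.8 with the appropriate p-nitrophenyl glycoside. Incubated with inhibitor 30 min at 37 °C, quenched with 400 mM Na2CO3, and released p-nitrophenol read at 400 nm.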

[10] = molecular target: Alpha-glucosidase MAL12 (Saccharomyces cerevisiae S288c, UniProt P53341); assay: Inhibition of yeast alpha-glucosidase assessed as p-nitrophenol release after 30 mins measured at 400 nm
[11] = molecular target: Beta-glucosidase A (Caldicellulosiruptor saccharolyticus, UniProt P10482); assay: Inhibition of Caldocellum saccharolyticum beta-glucosidase assessed as p-nitrophenol release after 30 mins measured spectrometrically at 400 nm
[12] = molecular target: T5, Tissue alpha-L-fucosidase (Bos taurus, UniProt Q2KIM0); assay: Inhibition of bovine epididymis alpha-L-fucosidase assessed as p-nitrophenol release after 30 mins by spectrophotometry
T5 sequence (Q2KIM0 whole entry): T2 sequence (whole entry)
Method in brief: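 Enzyme from bovine epididymis, run at pH 5.5 with the appropriate p-nitrophenyl glycoside substrate. Enzyme, substrate and inhibitor incubated together 30 min at 37 °C. Reaction stopped by adding 400 mM Na2CO3; p-nitrophenol measured spectrometrically at 400 nm.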

[13] = molecular target: T6, Beta-galactosidase (Bos taurus) (UniProt Q58D55); assay: Inhibition of bovine liver beta-galactosidase assessed as p-nitrophenol release at 1000 uM after 30 mins by spectrophotometry; method in brief: as §1
T6 sequence (whole entry): T4 sequence (Q58D55 whole entry)

[14] = system: Penicillium decumbens; assay: Inhibition of Penicillium decumbens alpha-L-rhamnosidase assessed as p-nitrophenol release at 1000 uM by spectrophotometry; method in brief: as §1
[15] = molecular target: Oligo-1,6-glucosidase IMA1 (Saccharomyces cerevisiae S288c) (UniProt P53051); assay: Inhibition of yeast alpha-glucosidase assessed as D-glucose release at 1000 uM after 30 mins by Glucose B-test
[16] = molecular target: Lysosomal alpha-glucosidase (Rattus norvegicus) (UniProt Q6P7A9); assay: Inhibition of rat liver lysosome alpha-glucosidase assessed as D-glucose release at 1000 uM after 30 mins by Glucose B-test
[17] = Inhibition of rat intestinal amyloglucosidase
[18] = Inhibition of rice alpha-glucosidase assessed as D-glucose release after 10 mins by Glucose B-test; parameters: species or system Oryza sativa
Method in brief: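 Rice enzyme with maltose as substrate at the enzyme's optimum pH. Incubation with inhibitor ran 10 min at 37 °C. Released D-glucose determined colorimetrically with a glucose test kit.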

Sequence of Oligo-1,6-glucosidase IMA1 (Saccharomyces cerevisiae S288c) (P53051 whole entry): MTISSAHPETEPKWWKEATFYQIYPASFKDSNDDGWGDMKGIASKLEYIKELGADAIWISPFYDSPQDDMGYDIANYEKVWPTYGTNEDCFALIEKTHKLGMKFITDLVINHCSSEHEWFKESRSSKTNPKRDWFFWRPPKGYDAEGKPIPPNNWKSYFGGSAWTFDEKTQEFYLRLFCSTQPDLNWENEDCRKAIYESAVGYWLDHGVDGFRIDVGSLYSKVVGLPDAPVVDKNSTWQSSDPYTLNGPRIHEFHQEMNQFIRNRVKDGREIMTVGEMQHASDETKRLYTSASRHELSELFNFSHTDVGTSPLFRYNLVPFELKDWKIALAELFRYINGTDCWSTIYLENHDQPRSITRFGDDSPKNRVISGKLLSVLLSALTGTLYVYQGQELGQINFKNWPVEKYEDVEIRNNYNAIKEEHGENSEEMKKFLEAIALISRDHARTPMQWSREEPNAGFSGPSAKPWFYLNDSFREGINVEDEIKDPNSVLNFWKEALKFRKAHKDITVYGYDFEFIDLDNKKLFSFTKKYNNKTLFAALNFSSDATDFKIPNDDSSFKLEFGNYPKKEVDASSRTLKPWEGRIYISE
Sequence of Beta-glucosidase A (P10482 whole entry): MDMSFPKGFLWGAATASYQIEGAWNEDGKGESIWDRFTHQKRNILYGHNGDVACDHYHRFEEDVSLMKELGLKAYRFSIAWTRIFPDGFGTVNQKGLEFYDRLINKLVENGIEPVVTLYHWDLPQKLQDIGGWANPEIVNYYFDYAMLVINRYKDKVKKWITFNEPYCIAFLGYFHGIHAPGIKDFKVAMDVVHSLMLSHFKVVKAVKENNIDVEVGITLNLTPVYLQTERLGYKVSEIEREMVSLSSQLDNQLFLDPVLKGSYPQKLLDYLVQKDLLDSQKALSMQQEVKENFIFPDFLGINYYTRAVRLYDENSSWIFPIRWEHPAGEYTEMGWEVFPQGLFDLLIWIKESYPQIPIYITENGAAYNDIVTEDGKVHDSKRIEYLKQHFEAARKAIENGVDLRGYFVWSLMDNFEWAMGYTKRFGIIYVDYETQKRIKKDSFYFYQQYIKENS
Sequence of Alpha-glucosidase MAL12 (P53341 whole entry): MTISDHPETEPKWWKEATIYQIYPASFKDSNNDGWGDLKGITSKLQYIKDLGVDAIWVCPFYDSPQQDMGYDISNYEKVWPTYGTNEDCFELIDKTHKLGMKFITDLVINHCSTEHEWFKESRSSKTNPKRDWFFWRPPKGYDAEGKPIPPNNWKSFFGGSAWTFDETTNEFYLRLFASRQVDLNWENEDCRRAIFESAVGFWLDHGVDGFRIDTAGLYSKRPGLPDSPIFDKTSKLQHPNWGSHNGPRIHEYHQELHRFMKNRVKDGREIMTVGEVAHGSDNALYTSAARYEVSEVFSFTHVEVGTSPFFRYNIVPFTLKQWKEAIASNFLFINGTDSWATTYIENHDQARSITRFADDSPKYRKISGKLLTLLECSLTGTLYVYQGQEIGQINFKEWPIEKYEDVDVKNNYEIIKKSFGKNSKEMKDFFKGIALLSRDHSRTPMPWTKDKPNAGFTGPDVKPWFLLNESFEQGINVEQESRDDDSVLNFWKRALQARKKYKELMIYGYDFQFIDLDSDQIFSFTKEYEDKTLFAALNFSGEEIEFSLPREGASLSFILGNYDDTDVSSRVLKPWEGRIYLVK
Sequence of Lysosomal alpha-glucosidase (Rattus norvegicus) (Q6P7A9 whole entry): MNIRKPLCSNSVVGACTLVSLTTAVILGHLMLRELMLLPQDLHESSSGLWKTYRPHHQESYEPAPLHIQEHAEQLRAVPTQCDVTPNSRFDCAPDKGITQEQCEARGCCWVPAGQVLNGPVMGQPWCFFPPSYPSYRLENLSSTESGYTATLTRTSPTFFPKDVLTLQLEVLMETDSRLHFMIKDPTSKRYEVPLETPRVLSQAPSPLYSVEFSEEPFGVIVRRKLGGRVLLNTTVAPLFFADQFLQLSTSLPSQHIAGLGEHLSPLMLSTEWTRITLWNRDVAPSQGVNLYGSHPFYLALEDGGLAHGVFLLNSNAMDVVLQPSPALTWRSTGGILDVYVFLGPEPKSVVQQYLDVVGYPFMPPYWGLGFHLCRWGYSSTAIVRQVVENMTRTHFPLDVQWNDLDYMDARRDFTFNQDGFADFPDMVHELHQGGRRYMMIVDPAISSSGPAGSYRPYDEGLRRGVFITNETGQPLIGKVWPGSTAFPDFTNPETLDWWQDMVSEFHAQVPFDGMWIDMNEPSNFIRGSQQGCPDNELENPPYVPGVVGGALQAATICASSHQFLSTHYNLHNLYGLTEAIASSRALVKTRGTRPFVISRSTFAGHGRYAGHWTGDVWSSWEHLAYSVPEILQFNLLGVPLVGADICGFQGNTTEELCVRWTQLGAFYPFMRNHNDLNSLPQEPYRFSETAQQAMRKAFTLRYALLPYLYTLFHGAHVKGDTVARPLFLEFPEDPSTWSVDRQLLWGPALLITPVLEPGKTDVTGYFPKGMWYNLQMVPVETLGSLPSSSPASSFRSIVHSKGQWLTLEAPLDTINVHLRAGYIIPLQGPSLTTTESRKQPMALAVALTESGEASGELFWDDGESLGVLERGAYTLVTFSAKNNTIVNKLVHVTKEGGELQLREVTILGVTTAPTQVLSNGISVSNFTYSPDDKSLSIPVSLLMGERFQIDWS

| inhibition [3] [%] | inhibition [4] [%] | inhibition [7] [%] | IC50 [8] [µM] | SMILES | Activity [13] | Activity [3] | Activity [14] | Activity [4] | Activity [15] | Activity [5] | Activity [16] | also measured |
| --- | --- | --- | --- | --- | --- | --- | --- | --- | --- | --- | --- | --- |
| < 50 | < 50 | < 50 |  | OC[C@H]1NC[C@@H](O)[C@H](O)[C@@H]1O |  |  |  |  |  |  |  | IC50 [1]: 1.8 µM; inhibition [2]: < 50%; inhibition [5]: < 50%; inhibition [6]: < 50% |
|  | < 50 | < 50 | 320 | OCC[C@H]1N[C@H](CO)[C@@H](O)[C@@H]1O |  |  |  |  |  |  |  | IC50 [9]: 88 µM; IC50 [1]: 94 µM; inhibition [5]: < 50%; IC50 [10]: 250 µM; IC50 [11]: 350 µM |
|  | < 50 | < 50 | 160 | OCC[C@H]1N[C@H](CO)[C@@H](O)[C@@H]1O[C@@H]1O[C@H](CO)[C@@H](O)[C@H](O)[C@@H]1O |  |  |  |  |  |  |  | IC50 [12]: 78 µM; inhibition [5]: < 50%; inhibition [6]: < 50% |
|  |  |  |  | C[C@@H]1CC[C@@H]2[C@H](O)[C@H](O)[C@@H](CO)N12 (relative stereo) | inactive | inactive | inactive | inactive | inactive | inactive | inactive |  |
|  |  |  |  | C[C@@H]1C[C@H](O)[C@@H]2[C@H](O)[C@@H](O)[C@@H](CO)N21 (relative stereo) | inactive | inactive | inactive | inactive | inactive | inactive | inactive |  |
|  |  |  |  | C[C@H]1CC[C@@H]2[C@H](O)[C@H](O)[C@@H](CO)N21 (relative stereo) | inactive | inactive | inactive | inactive | inactive | inactive | inactive |  |
|  |  |  |  | C[C@H]1CC[C@@H]2[C@H](O)[C@H](O)[C@H](CO)N21 (relative stereo) | inactive | inactive | inactive | inactive | inactive | inactive | inactive | Activity [2]: inactive |
|  |  |  |  | C[C@@H]1CC[C@@H]2[C@@H](O)[C@@H](O)[C@@H](CO)N12 (relative stereo) [HYACINTHACINE A5] | inactive | inactive | inactive | inactive | inactive | inactive | inactive | IC50 [17]: 110 µM |
|  |  |  |  | C[C@@H]1C[C@H](O)[C@@H]2[C@H](O)[C@H](O)[C@@H](CO)N21 (relative stereo) [HYACINTHACINE B5] | inactive | inactive | inactive | inactive | inactive | inactive | inactive | IC50 [17]: 110 µM |
| < 50 |  | < 50 | 53 | OCC(O)[C@H]1N[C@H](CO)[C@@H](O)[C@@H]1O (single isomer, unassigned) |  |  |  |  |  |  |  | IC50 [18]: 95 µM; IC50 [9]: 4.4 µM; inhibition [14]: < 50%; IC50 [10]: 220 µM; IC50 [11]: 3.2 µM |
| < 50 |  | < 50 | 35 | CC(O)[C@H]1N[C@H](CO)[C@@H](O)[C@@H]1O (single isomer, unassigned) |  |  |  |  |  |  |  | IC50 [18]: 9.2 µM; IC50 [9]: 3.4 µM; inhibition [14]: < 50%; IC50 [10]: 85 µM; IC50 [11]: 6.7 µM |

| SMILES | inhibition [3] [%] | inhibition [4] [%] | inhibition [7] [%] | IC50 [8] [µM] | Activity [13] | Activity [3] | Activity [14] | Activity [4] | Activity [15] | Activity [5] | Activity [16] | also measured |
| --- | --- | --- | --- | --- | --- | --- | --- | --- | --- | --- | --- | --- |
| OCC[C@H]1N[C@@H](CO)[C@H](O)[C@H]1O |  | < 50 |  |  |  |  |  |  |  |  |  | IC50 [12]: 840 µM; inhibition [2]: < 50%; inhibition [13]: < 50%; inhibition [14]: < 50%; inhibition [6]: < 50% |
| OC[C@H]1NC[C@H](O)[C@@H](O)[C@@H]1O [DUVOGLUSTAT] | < 50 |  |  |  |  |  |  |  |  |  |  | IC50 [18]: 0.05 µM; IC50 [1]: 850 µM; inhibition [2]: < 50%; inhibition [13]: < 50% |
